# Only some compounds are listed: those with a hit (about 1% of all), similar ones and a draw of the others.
# ERp5 block – inhibitors of ERp5-driven insulin aggregation, primary screen, biochemical, turbidity, absorbance 650 nm, single point; inhibition, % at 9.99 µM; 0.05% of 350,000 active; 90 min; Protein disulfide-isomerase A6 (Homo sapiens), Q15084;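 active = mean replicate inhibition above about 25%, with every replicate also reaching it, limit read from the data, passing the limit was not always enough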
# PvdQ inh – P. aeruginosa PvdQ acylase inhibitors, primary screen, biochemical, fluorescence, plate reader and imaging, single point; 0.063% of 340,000 active; inhibition, % at 10 µM; purified PvdQ acylase; in the data active = inhibition above about 30%, passing the limit was not always enough;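 note: 0% = vehicle neutral wells and 100% = reference inhibitor wells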
# PglD inh – C. jejuni PglD acetyltransferase inhibitors, primary screen, biochemical, DTNB colorimetric, single point | purified PglD enzyme, DTNB colorimetric CoA detection | inhibition, % at 12.5 µM | 0.098% of 360,000 active | AID 602405, 2012; in the data active = inhibition above about 16%, passing the limit was not always enough
# IMP-1 inhibitor – IMP-1 metallo-beta-lactamase inhibitors, primary screen, biochemical, epi-absorbance readout, Pseudomonas aeruginosa enzyme; metallo-beta-lactamase IMP-1 (Pseudomonas aeruginosa); purified IMP-1, nitrocefin hydrolysis, epi-absorbance fluorescence; inhibition, % at 5.6 µM; 0.45% of 290,000 active; AID 1556, 2009;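 active = inhibition above the mean plus 3 SD of all compounds in the same screening run, cut at about 4.5% in these data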;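 note: 0% = IMP-1 with DMSO and 100% = DMSO wells lacking enzyme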
#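 System: Purified IMP-1 | Read-out basis: Percent enzyme inhibition | Controls: IMP-1 with DMSO as 0%, enzyme-free DMSO as 100% | Replicates: One well per compound | Doses: 5.6 µM nominal single concentration | Detection: Epi-absorbance fluorescence, 480 nm excitation, 530 nm emission | Incubation: 25 °C, 15 min preincubation, 25 min reaction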
# VIM-2 inh – VIM-2 metallo-beta-lactamase inhibitors, primary screen, biochemical, epi-absorbance readout, Pseudomonas aeruginosa enzyme. 0.89% of 290,000 active. purified VIM-2, nitrocefin hydrolysis, epi-absorbance fluorescence. inhibition, % at 5.6 µM. AID 1527, 2009;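 active = inhibition above the mean of all tested compounds plus 3 SD, cutoff set per screening run, cut at about 7.5% in these data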;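 note: red hydrolysis product quenches plate fluorescence so inhibitors raise well fluorescence; 0% = enzyme with DMSO and 100% = DMSO without enzyme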
# PDI inh – inhibitors of human PDI, primary screen, biochemical, turbidity, single point, plate reader | PDI insulin aggregation turbidity, A650, 90 min | inhibition, % at 10 µM | 0.052% of 350,000 active;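 active = mean inhibition across replicates of 30% or more, whatever share of single replicates reach that level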
# Target sequence (P07237 whole entry, looked up): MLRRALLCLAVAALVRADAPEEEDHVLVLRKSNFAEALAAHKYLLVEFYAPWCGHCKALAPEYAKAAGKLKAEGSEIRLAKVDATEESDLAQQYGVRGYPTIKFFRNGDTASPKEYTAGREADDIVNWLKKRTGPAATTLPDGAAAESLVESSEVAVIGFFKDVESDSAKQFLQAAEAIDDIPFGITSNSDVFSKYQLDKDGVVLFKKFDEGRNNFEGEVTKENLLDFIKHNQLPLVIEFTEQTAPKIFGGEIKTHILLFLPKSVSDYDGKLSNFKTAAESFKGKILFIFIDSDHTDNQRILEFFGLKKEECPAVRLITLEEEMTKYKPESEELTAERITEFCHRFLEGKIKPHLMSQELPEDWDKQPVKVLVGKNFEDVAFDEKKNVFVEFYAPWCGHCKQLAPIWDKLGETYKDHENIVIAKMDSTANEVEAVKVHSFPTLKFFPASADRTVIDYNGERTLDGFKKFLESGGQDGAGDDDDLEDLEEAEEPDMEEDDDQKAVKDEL
# * hit, by the source's call; · = no result given.
SMILES,ERp5 block,PvdQ inh,PglD inh,IMP-1 inhibitor,VIM-2 inh,PDI inh
O=C(CCCN1C(=O)/C(=C/c2ccccc2)SC1=S)NCCCn1ccnc1,7,13,-3,-1,0,-2
CN1CCN(CC(=O)Nc2c(C(=O)c3ccccc3)oc3ccccc23)CC1,9,-5,0,-2,10*,-4
COc1ccc(C#Cc2cnc3c(c2)C(=O)N([C@H](C)CO)C[C@H](C)[C@H](CN(C)C(=O)Nc2cccc4ccccc24)O3)cc1OC,-10,·,8,·,·,·
O=C(O)C1Sc2[nH]c(=O)sc2C2c3cc(Br)ccc3OC(=O)C12 (stereo unspecified),2,0,·,5.5*,5,4
O=C(Cc1ccccn1)N1CC(=O)N2[C@@H](CO)[C@@H](c3ccc(C#CC4CCCC4)cc3)[C@@H]2C1,-3,·,·,·,·,·
C[C@@H]1CN([C@H](C)CO)C(=O)c2cc(C#CC3(O)CCCC3)cnc2O[C@@H]1CN(C)C(=O)C1CCOCC1,1,·,0,·,·,·
Cc1cc(S(=O)(=O)NCC2CC2)c(Cl)cc1Cl,3,107*,0,-2,-3,1
Cc1cc(C)nc(NC(=S)Nc2ccccc2)n1,1,-14,·,-1,-5,1
Cc1ccc(S(=O)(=O)NCCC(C)C)cc1[N+](=O)[O-],-5,53*,·,-4,-2,16
C[C@H](CO)N1C[C@H](C)[C@H](CN(C)C(=O)Cc2ccccn2)Oc2ncc(C#CC3CC3)cc2C1=O,5,·,0,·,·,·
Cc1cccc(-c2ccc([C@H]3[C@@H](CO)N4C(=O)CN(C(=O)c5ccc6c(c5)OCO6)C[C@@H]34)cc2)c1,-2,·,·,·,·,·
CN(C)c1ccc(-c2ccc3c(=O)c4ccccc4n(C)c3c2)cn1,-2,-6,0,1,12*,8
COc1ccc2c3c(n(C)c2c1)[C@H](CO)N(Cc1ccncc1)CC31CN(C(=O)Cc2ccncc2)C1,-10,·,·,·,·,·
O=C(CC1CC1)N1CC2(C1)[C@H](c1ccccc1)[C@H](CO)N2C(=O)C1CCOCC1,1,·,·,·,·,·
Cc1cccc(-c2ccc([C@@H]3[C@H](CO)N4C(=O)CN(C(=O)c5ccccc5)C[C@@H]34)cc2)c1,-1,·,·,·,·,·
O=C(CSc1nnc(NC(=O)c2cccc(F)c2)s1)NC1CCCC1,3,-15,·,-2,11*,-1
CCOc1cccc(C(=O)N/N=C/c2coc3ccccc3c2=O)c1,1,-14,6,5.5*,-5,-4
CS(=O)(=O)c1ccc(C(=O)OCC(=O)N2CCN(CCC3CCCCC3)CC2)cc1[N+](=O)[O-],1,·,-6,·,·,91*
COc1ccc2c3c([nH]c2c1)[C@H](CO)N(Cc1nccs1)CC31CN(C(=O)C2CCCC2)C1,10,·,·,·,·,·
O=C(Nc1ccc(Cl)cc1)c1cc(-c2cccs2)on1,3,8,-4,15*,-1,1
CC1(C)C2CCC(CN=C(N)CSS(=O)(=O)O)C1C2 (stereo unspecified),0,·,6,·,·,-9
O=C(OCc1nc2ccccc2s1)c1ccco1,-1,46*,-4,-1,0,0
CO[C@@H]1CN(C)C(=O)c2ccc(NC(=O)C3CCC3)cc2OC[C@@H](C)N(C(=O)CN(C)C)C[C@H]1C,-4,·,·,·,·,·
COc1ccc(S(=O)(=O)N[C@H]2CC[C@H](CCn3cc(-c4ccccc4F)nn3)O[C@H]2CO)cc1,-1,·,-2,·,·,·
Cc1cc(C(=O)N/N=C\c2cc(C(C)(C)C)ccc2O)n[nH]1,·,-8,6,-3,-6,-3
SMILES,ERp5 block,PvdQ inh,PglD inh,IMP-1 inhibitor,VIM-2 inh,PDI inh
N/N=C/C(=N\Nc1ccc(Cl)cc1)C(=O)c1ccncc1,-4,-8,4,-3,8.8*,-7
FCCCOc1ccc(-c2ccnc(-c3ccccc3)n2)cc1,·,-12,1,5.1*,1,-2
O=C(CSc1nnc(NC(=O)c2ccc3c(c2)OCO3)s1)NCc1ccco1,3,0,·,-4,1,-2
O=C(CSc1nnc(Cn2nnc(-c3ccccc3)n2)n1-c1ccccc1)Nc1ccccc1,·,-5,5,4.7*,-1,3
CCCn1c2ccccc2c2cnn(CC(=O)N3CCN(C4CCCCC4)CC3)c(=O)c21,·,-5,-1,1,7.8*,-7
Cc1ccc(Oc2ncccc2/C=N/OCc2ccc(Cl)c(Cl)c2)cc1,·,-5,-1,4.7*,0,-8
C=CCC1c2cccc(C(=O)O)c2C(=O)N1c1cccc(C)c1 (stereo unspecified),-3,-14,4,-6,11*,-7
COC(=O)C(NC(=O)CCc1c(C)nc2c(c(C)nn2-c2ccccc2)c1C)C(C)C (stereo unspecified),2,14,-2,4.6*,2,-13
Cc1cc(OCC(O)CN2CCN(C)CC2)ccc1C(C)C (stereo unspecified),7,-16,-1,-2,-3,-8
CCOC(=O)C1CCCN(c2nc(C)nc3c2oc2ccccc23)C1 (stereo unspecified),·,-17,·,-2,10*,-1
C=CCNc1nc(-c2ccc(O)c(C(N)=O)c2)cs1,·,6,-5,0,0,-3
COc1ccc2c(c1)c(=O)oc1cc3occ(C(C)(C)C)c3cc12,·,7,4,22*,1,-4
CC(C)=CCN1CCN(Cc2cnc(C)s2)CC1CCO (stereo unspecified),-2,10,-3,0,1,-3
COc1ccc(OC)c(NC(=O)C2C3CCC(C3=C(C)C)C2C(=O)O)c1 (stereo unspecified),·,-16,-1,-1,8.8*,1
Cc1cc2occ(CC(=O)Nc3nnc(C4CC4)s3)c2cc1C,·,0,-2,20*,-2,-2
O=C(Nc1cccc([N+](=O)[O-])c1)c1cccc(C(=O)Nc2cccc([N+](=O)[O-])c2)c1,1,-11,-4,8.7*,-1,0
Cc1c(C)c2c(OCC(=O)N3CCC(O)CC3)cc3c(c2oc1=O)CCC(C)(C)O3,5,-53,3,-1,4,·
CN1CCN(c2ccc(C(=O)c3ccccc3)cc2[N+](=O)[O-])CC1,·,-6,-6,-2,8.3*,7
CC(C)Oc1cccc(C(=O)N/N=C/c2coc3ccccc3c2=O)c1,-1,-12,-2,5.3*,-7,0
COc1ccc(/C=C2\SC(c3ccc(C)cc3)=NC2=O)cc1OC,·,-4,4,1,6,-6
